Tested on: MDA-MB-231
Test: Growth inhibition of human MDA-MB-231 cells at 10 uM after 48 hrs by SRB assay
Assay type: functional
Details: MDA-MB-231, 48 h, read-out: GI
Procedure, shortened: (§1)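 NCI-60 primary one-dose screen run at the US NCI, with human tumour lines from nine cancer types. Compound added once at 10^-5 M, followed by 48 h incubation. End point was sulforhodamine B protein staining read spectrophotometrically. Result given as percent growth of treated cells against untreated controls, reported as % growth inhibition.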

SMILES | inhibition of growth at 10 µM [%]
Cc1ccc(-c2nc3ccc(Cl)cc3c3nnnn23)cc1 | 27

Tested on: DU-145
Test: Growth inhibition of human DU145 cells at 10 uM after 48 hrs by SRB assay
Assay type: functional
Details: DU-145, 48 h, read-out: GI
Procedure, shortened: as §1

SMILES | inhibition of growth at 10 µM [%]
Cc1ccc(-c2nc3ccc(Cl)cc3c3nnnn23)cc1 | < 10

Tested on: not listed separately
Test: Growth inhibition of human HCC2998 cells at 10 uM after 48 hrs by SRB assay
Assay type: functional
Details: HCC 2998, 48 h, read-out: GI
Procedure, shortened: as §1

SMILES | inhibition of growth at 10 µM [%]
Cc1ccc(-c2nc3ccc(Cl)cc3c3nnnn23)cc1 | < 10

Tested on: SR
Test: Growth inhibition of human SR cells at 10 uM after 48 hrs by SRB assay
Assay type: functional
Details: read-out: GI
Procedure, shortened: as §1

SMILES | inhibition of growth at 10 µM [%]
Cc1ccc(-c2nc3ccc(Cl)cc3c3nnnn23)cc1 | < 10

Tested on: TK-10
Test: Growth inhibition of human TK10 cells at 10 uM after 48 hrs by SRB assay
Assay type: functional
Details: TK-10, 48 h, read-out: GI
Procedure, shortened: as §1

SMILES | inhibition of growth at 10 µM [%]
Cc1ccc(-c2nc3ccc(Cl)cc3c3nnnn23)cc1 | < 10

Tested on: not listed separately
Test: Growth inhibition of human SF539 cells at 10 uM after 48 hrs by SRB assay
Assay type: functional
Details: SF-539, 48 h, read-out: GI
Procedure, shortened: as §1

SMILES | inhibition of growth at 10 µM [%]
Cc1ccc(-c2nc3ccc(Cl)cc3c3nnnn23)cc1 | 18

Tested on: not listed separately
Test: Growth inhibition of human LOXIMVI cells at 10 uM after 48 hrs by SRB assay
Assay type: functional
Details: LOX IMVI, read-out: GI
Procedure, shortened: as §1

SMILES | inhibition of growth at 10 µM [%]
Cc1ccc(-c2nc3ccc(Cl)cc3c3nnnn23)cc1 | < 10

Tested on: not listed separately
Test: Growth inhibition of human UACC257 cells at 10 uM after 48 hrs by SRB assay
Assay type: functional
Details: UACC-257, 48 h, read-out: GI
Procedure, shortened: as §1

SMILES | inhibition of growth at 10 µM [%]
Cc1ccc(-c2nc3ccc(Cl)cc3c3nnnn23)cc1 | < 10

Tested on: not listed separately
Test: Growth inhibition of human OVCAR4 cells at 10 uM after 48 hrs by SRB assay
Assay type: functional
Details: OVCAR-4, 48 h, read-out: GI
Procedure, shortened: as §1

SMILES | inhibition of growth at 10 µM [%]
Cc1ccc(-c2nc3ccc(Cl)cc3c3nnnn23)cc1 | < 10

Tested on: not listed separately
Test: Growth inhibition of human BT549 cells at 10 uM after 48 hrs by SRB assay
Assay type: functional
Details: BT-549, 48 h, read-out: GI
Procedure, shortened: (§2)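 NCI primary one-dose screen. A single concentration of 10^-5 M was added to the cell culture, followed by 48 h incubation and an SRB protein-dye endpoint read spectrophotometrically. Results are growth percentage relative to untreated control cells, reported as % growth inhibition.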

SMILES | inhibition of growth at 10 µM [%]
Cc1ccc(-c2nc3ccc(Cl)cc3c3nnnn23)cc1 | < 10

Tested on: 786-0
Test: Growth inhibition of human 786-0 cells at 10 uM after 48 hrs by SRB assay
Assay type: functional
Details: 786-0, 48 h, read-out: GI
Procedure, shortened: as §2

SMILES | inhibition of growth at 10 µM [%]
Cc1ccc(-c2nc3ccc(Cl)cc3c3nnnn23)cc1 | < 10

Tested on: PC-3
Test: Growth inhibition of human PC3 cells at 10 uM after 48 hrs by SRB assay
Assay type: functional
Details: PC-3, 48 h, read-out: GI
Procedure, shortened: as §1

SMILES | inhibition of growth at 10 µM [%]
Cc1ccc(-c2nc3ccc(Cl)cc3c3nnnn23)cc1 | 18

Tested on: HT-29
Test: Growth inhibition of human HT-29 cells at 10 uM after 48 hrs by SRB assay
Assay type: functional
Details: HT-29, 48 h, read-out: GI
Procedure, shortened: as §1

SMILES | inhibition of growth at 10 µM [%]
Cc1ccc(-c2nc3ccc(Cl)cc3c3nnnn23)cc1 | < 10

Tested on: NCI-H226
Test: Growth inhibition of human NCI-H226 cells at 10 uM after 48 hrs by SRB assay
Assay type: functional
Details: NCI-H226, 48 h, read-out: GI
Procedure, shortened: as §1

SMILES | inhibition of growth at 10 µM [%]
Cc1ccc(-c2nc3ccc(Cl)cc3c3nnnn23)cc1 | < 10

Tested on: not listed separately
Test: Growth inhibition of human RXF393 cells at 10 uM after 48 hrs by SRB assay
Assay type: functional
Details: RXF 393, 48 h, read-out: GI
Procedure, shortened: as §1

SMILES | inhibition of growth at 10 µM [%]
Cc1ccc(-c2nc3ccc(Cl)cc3c3nnnn23)cc1 | < 10

Tested on: NCI-H522
Test: Growth inhibition of human NCI-H522 cells at 10 uM after 48 hrs by SRB assay
Assay type: functional
Details: NCI-H522, 48 h, read-out: GI
Procedure, shortened: as §1

SMILES | inhibition of growth at 10 µM [%]
Cc1ccc(-c2nc3ccc(Cl)cc3c3nnnn23)cc1 | 21

Tested on: U-251
Test: Growth inhibition of human U251 cells at 10 uM after 48 hrs by SRB assay
Assay type: functional
Details: U-251, 48 h, read-out: GI
Procedure, shortened: as §1

SMILES | inhibition of growth at 10 µM [%]
Cc1ccc(-c2nc3ccc(Cl)cc3c3nnnn23)cc1 | < 10

Tested on: not listed separately
Test: Growth inhibition of human OVCAR8 cells at 10 uM after 48 hrs by SRB assay
Assay type: functional
Details: OVCAR-8, 48 h, read-out: GI
Procedure, shortened: as §1

SMILES | inhibition of growth at 10 µM [%]
Cc1ccc(-c2nc3ccc(Cl)cc3c3nnnn23)cc1 | < 10

Tested on: IGROV-1
Test: Growth inhibition of human IGROV1 cells at 10 uM after 48 hrs by SRB assay
Assay type: functional
Details: IGROV-1, 48 h, read-out: GI
Procedure, shortened: as §1

SMILES | inhibition of growth at 10 µM [%]
Cc1ccc(-c2nc3ccc(Cl)cc3c3nnnn23)cc1 | < 10

Tested on: not listed separately
Test: Growth inhibition of human HCT15 cells at 10 uM after 48 hrs by SRB assay
Assay type: functional
Details: HCT-15, 48 h, read-out: GI
Procedure, shortened: as §1

SMILES | inhibition of growth at 10 µM [%]
Cc1ccc(-c2nc3ccc(Cl)cc3c3nnnn23)cc1 | < 10

Tested on: RPMI-8226
Test: Growth inhibition of human RPMI8226 cells at 10 uM after 48 hrs by SRB assay
Assay type: functional
Details: RPMI-8226, 48 h, read-out: GI
Procedure, shortened: as §1

SMILES | inhibition of growth at 10 µM [%]
Cc1ccc(-c2nc3ccc(Cl)cc3c3nnnn23)cc1 | < 10

Tested on: SK-MEL-2
Test: Growth inhibition of human SK-MEL-2 cells at 10 uM after 48 hrs by SRB assay
Assay type: functional
Details: SK-MEL-2, 48 h, read-out: GI
Procedure, shortened: as §1

SMILES | inhibition of growth at 10 µM [%]
Cc1ccc(-c2nc3ccc(Cl)cc3c3nnnn23)cc1 | < 10

Tested on: NCI-H322M
Test: Growth inhibition of human NCI-H322M cells at 10 uM after 48 hrs by SRB assay
Assay type: functional
Details: read-out: GI
Procedure, shortened: as §1

SMILES | inhibition of growth at 10 µM [%]
Cc1ccc(-c2nc3ccc(Cl)cc3c3nnnn23)cc1 | < 10

Tested on: not listed separately
Test: Growth inhibition of human UACC62 cells at 10 uM after 48 hrs by SRB assay
Assay type: functional
Details: UACC-62, 48 h, read-out: GI
Procedure, shortened: as §1

SMILES | inhibition of growth at 10 µM [%]
Cc1ccc(-c2nc3ccc(Cl)cc3c3nnnn23)cc1 | 18

Tested on: SNB-75
Test: Growth inhibition of human SNB75 cells at 10 uM after 48 hrs by SRB assay
Assay type: functional
Details: SNB-75, 48 h, read-out: GI
Procedure, shortened: as §1

SMILES | inhibition of growth at 10 µM [%]
Cc1ccc(-c2nc3ccc(Cl)cc3c3nnnn23)cc1 | < 10

Tested on: not listed separately
Test: Growth inhibition of human NCI-ADR-RES cells at 10 uM after 48 hrs by SRB assay
Assay type: functional
Details: read-out: GI
Procedure, shortened: as §1

SMILES | inhibition of growth at 10 µM [%]
Cc1ccc(-c2nc3ccc(Cl)cc3c3nnnn23)cc1 | < 10

Tested on: Malme-3M
Test: Growth inhibition of human MALME-3M cells at 10 uM after 48 hrs by SRB assay
Assay type: functional
Details: read-out: GI
Procedure, shortened: as §1

SMILES | inhibition of growth at 10 µM [%]
Cc1ccc(-c2nc3ccc(Cl)cc3c3nnnn23)cc1 | < 10

Tested on: T47D
Test: Growth inhibition of human T47D cells at 10 uM after 48 hrs by SRB assay
Assay type: functional
Details: read-out: GI
Procedure, shortened: as §1

SMILES | inhibition of growth at 10 µM [%]
Cc1ccc(-c2nc3ccc(Cl)cc3c3nnnn23)cc1 | 23

Tested on: NCI-H460
Test: Growth inhibition of human NCI-H460 cells at 10 uM after 48 hrs by SRB assay
Assay type: functional
Details: NCI-H460, 48 h, read-out: GI
Procedure, shortened: as §1

SMILES | inhibition of growth at 10 µM [%]
Cc1ccc(-c2nc3ccc(Cl)cc3c3nnnn23)cc1 | < 10

Tested on: SF-268
Test: Growth inhibition of human SF268 cells at 10 uM after 48 hrs by SRB assay
Assay type: functional
Details: SF-268, 48 h, read-out: GI
Procedure, shortened: as §1

SMILES | inhibition of growth at 10 µM [%]
Cc1ccc(-c2nc3ccc(Cl)cc3c3nnnn23)cc1 | < 10

Tested on: MDA-MB-468
Test: Growth inhibition of human MDA-MB-468 cells assessed as cell growth at 10 uM after 48 hrs by SRB assay
Assay type: functional
Details: MDA-MB-468, 48 h, read-out: GI
Procedure, shortened: as §1

SMILES | inhibition of growth at 10 µM [%]
Cc1ccc(-c2nc3ccc(Cl)cc3c3nnnn23)cc1 | < 10

Tested on: K562
Test: Growth inhibition of human K562 cells at 10 uM after 48 hrs by SRB assay
Assay type: functional
Details: K562, 48 h, read-out: GI
Procedure, shortened: as §1

SMILES | inhibition of growth at 10 µM [%]
Cc1ccc(-c2nc3ccc(Cl)cc3c3nnnn23)cc1 | 11

Tested on: HCT-116
Test: Growth inhibition of human HCT116 cells at 10 uM after 48 hrs by SRB assay
Assay type: functional
Details: HCT-116, 48 h, read-out: GI
Procedure, shortened: as §1

SMILES | inhibition of growth at 10 µM [%]
Cc1ccc(-c2nc3ccc(Cl)cc3c3nnnn23)cc1 | < 10

Tested on: SK-MEL-5
Test: Growth inhibition of human SK-MEL-5 cells at 10 uM after 48 hrs by SRB assay
Assay type: functional
Details: SK-MEL-5, 48 h, read-out: GI
Procedure, shortened: as §1

SMILES | inhibition of growth at 10 µM [%]
Cc1ccc(-c2nc3ccc(Cl)cc3c3nnnn23)cc1 | < 10

Tested on: not listed separately
Test: Growth inhibition of human MOLT4 cells at 10 uM after 48 hrs by SRB assay
Assay type: functional
Details: MOLT-4, 48 h, read-out: GI
Procedure, shortened: as §1

SMILES | inhibition of growth at 10 µM [%]
Cc1ccc(-c2nc3ccc(Cl)cc3c3nnnn23)cc1 | < 10

Tested on: COLO 205
Test: Growth inhibition of human COLO205 cells at 10 uM after 48 hrs by SRB assay
Assay type: functional
Details: COLO 205, 48 h, read-out: GI
Procedure, shortened: as §2

SMILES | inhibition of growth at 10 µM [%]
Cc1ccc(-c2nc3ccc(Cl)cc3c3nnnn23)cc1 | < 10

Tested on: SN12C
Test: Growth inhibition of human SN12C cells at 10 uM after 48 hrs by SRB assay
Assay type: functional
Details: read-out: GI
Procedure, shortened: as §1

SMILES | inhibition of growth at 10 µM [%]
Cc1ccc(-c2nc3ccc(Cl)cc3c3nnnn23)cc1 | 16

Tested on: SNB-19
Test: Growth inhibition of human SNB19 cells at 10 uM after 48 hrs by SRB assay
Assay type: functional
Details: SNB-19, 48 h, read-out: GI
Procedure, shortened: as §1

SMILES | inhibition of growth at 10 µM [%]
Cc1ccc(-c2nc3ccc(Cl)cc3c3nnnn23)cc1 | 11

Source: ChEMBL document CHEMBL3259728, “Design, synthesis and biological evaluation of some novel substituted quinazolines as antitumor agents” (2014)
